The target of assay [1] is T1, Delta-type opioid receptor (Homo sapiens, UniProt P41143). In words: Agonist activity at delta opioid receptor at 31.6 uM. The class given is functional.
The target in assay [2] is T1, Delta-type opioid receptor. The assay is described as follows: Antagonist activity at human cloned delta opioid receptor expressed in CHO cells assessed as inhibition of DPDPE-stimulated [35S]GTP-gamma-S binding in presence of 10 uM GDP. The format is functional, cell-based. The essentials:
(§1)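 Membranes of CHO cells expressing cloned human receptor (0.4-0.6 pmol/mg), 20-40 µg protein, with 0.5 nM [³⁵S]GTPγS, 10 µM GDP final, 1% DMSO, in 20 mM Hepes pH 7.4, 100 mM NaCl, 10 mM MgCl₂; 1 h room temperature. Agonist curves (seven concentrations, 0.32-32 000 nM) ± one test concentration (µ 3-300, δ 1-50, κ 50-300 nM). Filtration over GF/B, scintillation counting; Ke as mean ± SE, ≥3 experiments.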
A general note: Binding of GTPγS marks nucleotide exchange on a G protein.

For assay [3], the target named is T1, Delta-type opioid receptor. The assay is described as follows: Inverse agonist activity at human cloned delta opioid receptor expressed in CHO cells assessed as […] [35S]GTP-gamma-S binding in presence of 1 uM GDP. The format is functional, cell-based.
The target of assay [4] is Mu-type opioid receptor (Homo sapiens) (UniProt P35372). The assay is described as follows: Antagonist activity at human cloned mu opioid receptor expressed in CHO cells assessed as inhibition of DAMGO-stimulated [35S]GTP-gamma-S binding in presence of 10 uM GDP. The format is functional, cell-based. In short, it runs like this:
as §1

For assay [5] the target is unchanged. The assay is described as follows: Intrinsic activity at mu opioid receptor in presence of 1 uM GDP. The class given is functional.
The target of assay [6] is T1, Delta-type opioid receptor. In words: Inverse agonist activity at human cloned delta opioid receptor expressed in CHO cells assessed as […] [35S]GTP-gamma-S binding in presence of 1 uM GDP relative to control. The class given is functional, cell-based. Further details: scale not given: the % may be the effect or the level left.
Assay [7] has as its target Opioid receptors; delta & kappa (Homo sapiens) (UniProt P41145+P41143). In words: Selectivity for human cloned delta opioid receptor over kappa opioid receptor. The class given is protein assay. The essentials: (§2)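 Ratios of Ke values from [³⁵S]GTPγS antagonism assays at cloned human µ, δ and κ receptors in CHO membranes, each run with 10 µM GDP final against DAMGO, DPDPE or U69593 agonist curves.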

For assay [8], the target named is Kappa-type opioid receptor (Homo sapiens) (UniProt P41145). In words: Intrinsic activity at kappa opioid receptor in presence of 1 uM GDP. The class given is functional.
Chain of Kappa-type opioid receptor (Homo sapiens) (P41145 whole entry): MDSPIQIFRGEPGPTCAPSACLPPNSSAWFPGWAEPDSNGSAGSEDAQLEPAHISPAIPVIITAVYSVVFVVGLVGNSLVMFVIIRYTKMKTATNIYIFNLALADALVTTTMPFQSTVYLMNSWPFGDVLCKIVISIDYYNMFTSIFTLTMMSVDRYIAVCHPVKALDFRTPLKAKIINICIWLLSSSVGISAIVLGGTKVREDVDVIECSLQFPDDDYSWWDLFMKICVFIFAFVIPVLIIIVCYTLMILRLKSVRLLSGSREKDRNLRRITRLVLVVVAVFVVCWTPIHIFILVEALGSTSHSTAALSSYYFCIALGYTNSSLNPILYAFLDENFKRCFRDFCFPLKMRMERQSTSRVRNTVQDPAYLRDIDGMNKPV
For assay [9], the target named is Opioid receptors; mu & delta (Homo sapiens) (UniProt P41143+P35372). In words: Selectivity for human cloned delta opioid receptor over mu opioid receptor. The class given is protein assay. In short, it runs like this: as §2
Chain of Opioid receptors; mu & delta (Homo sapiens) (P35372 whole entry, looked up): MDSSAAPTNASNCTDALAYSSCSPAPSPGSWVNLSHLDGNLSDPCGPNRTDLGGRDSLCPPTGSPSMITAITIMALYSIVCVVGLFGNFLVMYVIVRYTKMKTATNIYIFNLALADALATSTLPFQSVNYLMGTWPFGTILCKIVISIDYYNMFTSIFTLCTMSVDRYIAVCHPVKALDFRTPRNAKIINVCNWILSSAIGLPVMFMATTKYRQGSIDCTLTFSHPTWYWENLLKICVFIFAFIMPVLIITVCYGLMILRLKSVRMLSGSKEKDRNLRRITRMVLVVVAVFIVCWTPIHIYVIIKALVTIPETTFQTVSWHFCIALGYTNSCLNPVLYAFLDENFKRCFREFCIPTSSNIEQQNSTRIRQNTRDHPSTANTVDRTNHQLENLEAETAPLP
Chain of Opioid receptors; mu & delta (Homo sapiens) (P41143 whole entry, looked up): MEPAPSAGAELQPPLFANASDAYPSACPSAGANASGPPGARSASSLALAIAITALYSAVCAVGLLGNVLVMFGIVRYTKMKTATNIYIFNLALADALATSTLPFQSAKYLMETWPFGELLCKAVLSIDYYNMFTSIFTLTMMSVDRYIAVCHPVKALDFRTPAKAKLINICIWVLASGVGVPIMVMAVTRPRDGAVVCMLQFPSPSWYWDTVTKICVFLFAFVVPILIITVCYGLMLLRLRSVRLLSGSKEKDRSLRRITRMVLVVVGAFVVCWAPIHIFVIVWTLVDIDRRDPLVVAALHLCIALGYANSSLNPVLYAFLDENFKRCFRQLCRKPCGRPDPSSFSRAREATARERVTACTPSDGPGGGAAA
Assay [10] deals with Kappa-type opioid receptor (Homo sapiens) (UniProt P41145). In words: Antagonist activity at human cloned kappa opioid receptor expressed in CHO cells assessed as inhibition of U69593-stimulated [35S]GTPgammaS binding in presence of 10 uM GDP. The format is functional, cell-based. In short, it runs like this: as §1

Molecules are shown by their SMILES. Calls of active or inactive are those of the source. The calls are words filed in the database; no cut-off is given here.

Chain of Mu-type opioid receptor (Homo sapiens) (P35372 whole entry): as the sequence (P35372 whole entry, looked up) above
Chain of Opioid receptors; delta & kappa (Homo sapiens) (P41143 whole entry, looked up): as the sequence (P41143 whole entry, looked up) above
Chain of Opioid receptors; delta & kappa (Homo sapiens) (P41145 whole entry, looked up): as the sequence (P41145 whole entry) above
T1 sequence (P41143 whole entry): as the sequence (P41143 whole entry, looked up) above

The IC50 is the concentration at which inhibition is half-maximal. For `C[C@H]1CN(C)[C@@H]2C[C@@H](NC(=O)C3(c4ccccc4)CCCC3)C[C@@]1(c1cccc(O)c1)C2`, the result in assay [1], in [5] and in assay [8] was inactive. For the same compound, the Ke in assay [2] worked out at 76.8 nM; in assay [4] it was 43.2 nM; in assay [10], 61 nM. For the same compound, the IC50 in [3] was 95 nM. Further, the Activity in assay [6] came out at 79%. The Ratio Ke is 0.8 in [7] and 0.6 in assay [9].
In the case of `C[C@H]1CN(CCCc2ccccc2)[C@@H]2C[C@@H](NC(=O)C(C)(C)c3ccccc3)C[C@@]1(c1cccc(O)c1)C2`, the outcome in [1], in assay [5] and in [8] was inactive. Moreover, the Ke was 0.1 nM in assay [2], 10.3 nM in assay [4] and 13.2 nM in assay [10]. Further, in assay [3], the IC50 was found to be 0.4 nM. For the same compound, the Activity in assay [6] is 64%. Further, the Ratio Ke in assay [7] was determined as 132; in assay [9], 103.
Take `COc1ccc(C2(C(=O)N[C@@H]3C[C@@H]4C[C@](c5cccc(O)c5)(C3)[C@@H](C)CN4CCCc3ccccc3)CCCC2)cc1`: the outcome in [1], in assay [5] and in assay [8] was inactive. Further, the Ke was found to be 0.67 nM in assay [2], 12 nM in assay [4] and 2.43 nM in assay [10]. Moreover, the half-maximal inhibitory concentration (IC50) in assay [3] stood at 0.48 nM. Besides, in assay [6], the Activity was 72%. The Ratio Ke in assay [7] is 3.6; in assay [9], 18.
For the compound `C[C@H]1CN(CCCc2ccccc2)[C@@H]2C[C@@H](NC(=O)C3(c4ccccc4)CCCCC3)C[C@@]1(c1cccc(O)c1)C2`, the result in assay [1], in assay [5] and in [8] was inactive. The Ke worked out at 0.34 nM in assay [2], 22.8 nM in assay [4] and 10.2 nM in assay [10]. Further, the concentration for half-maximal inhibition (IC50) in assay [3] amounted to 0.68 nM. Besides, the Activity in [6] amounted to 65%. In addition, the Ratio Ke in assay [7] turned out to be 30; in assay [9] it was 67.

The values are drawn from ChEMBL document CHEMBL1146887 (J Med Chem, 2006).
